Laboratory results from ChEMBL document CHEMBL4190389, “Synthesis and activity of di- or trisubstituted N-(phenoxyalkyl)- or N-{2-[2-(phenoxy)ethoxy]ethyl}piperazine derivatives on the central nervous system” (Bioorg Med Chem Lett, 2018).
The source made the active and inactive calls. The calls are words filed in the database; no cut-off is given here.

Columns and labels:
[1] = biological target: T1, 5-hydroxytryptamine receptor 2A (Homo sapiens, UniProt P28223); experiment: biochemical; type: cell-based, HEK293
[2] = biological target: 5-hydroxytryptamine receptor 6 (Homo sapiens, UniProt P50406); experiment: Displacement of [3H]LSD from recombinant human 5-HT6 receptor expressed in CHO cells cell membranes after 60 mins by liquid scintillation counting method
[3] = biological target: T2, 5-hydroxytryptamine receptor 7 (Homo sapiens, UniProt P34969); experiment: biochemical; type: cell-based, CHO
[4] = test system: Mus musculus; experiment: Antidepressant-like activity in Albino Swiss CD-1 mouse assessed as immobility time at 5 mg/kg, ip administered 30 mins prior to test measured for last 4 mins of 6 mins observation by forced swim test (reference value: 153.9 to 201.9 secs); type: functional
[5] = test system: Mus musculus; experiment: Antidepressant-like activity in Albino Swiss CD-1 mouse assessed as immobility time at 10 mg/kg, ip administered 30 mins prior to test measured for last 4 mins of 6 mins observation by forced swim test (reference value: 153.9 to 201.9 secs); type: functional
[6] = test system: Mus musculus; experiment: Antidepressant-like activity in Albino Swiss CD-1 mouse assessed as immobility time at 20 mg/kg, ip administered 30 mins prior to test measured for last 4 mins of 6 mins observation by forced swim test (reference value: 153.9 to 201.9 secs); type: functional
[7] = test system: Mus musculus; experiment: Anxiolytic-like activity in Albino Swiss CD-1 mouse assessed as increase in number of punished crossings at 5 to 10 mg/kg, ip administered for 30 mins prior to test measured for 1 min by four-plate test; type: functional, organism-based
Procedure, shortened: (§1)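 Four-plate test in mice, i.p., 30 min before test; vehicle 0.9% NaCl; doses 1.25–10 mg/kg; number of punished crossings counted; mean ± SEM, n = 8–10 mice per group; ANOVA F statistics.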

[8] = test system: Mus musculus; experiment: Toxicity in Albino Swiss CD-1 mouse assessed as effect on locomotory activity at 5 to 10 mg/kg, ip administered for 30 mins prior to test measured for 1 min; type: organism-based; settings: in vivo
Procedure, shortened: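 Mice dosed i.p. 30 min before test; vehicle groups received 0.9% NaCl. Spontaneous locomotion scored as number of crossings during a 1-min session. Each dose compared with its own vehicle group by Student t-test; mean ± SEM, n = 8–10 mice per group.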

[9] = test system: Mus musculus; experiment: Anticonvulsant activity in Albino Swiss CD-1 mouse assessed as protection against 50 Hz current-induced seizure at 100 mg/kg, ip; type: functional, organism-based
[10] = test system: Mus musculus; experiment: Toxicity in Albino Swiss CD-1 mouse assessed as death at 30 to 100 mg/kg, ip; type: organism-based; settings: in vivo
Procedure, shortened: (§2)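 Deaths counted in mice during maximal electroshock (MES) seizure testing after i.p. dosing, 6 mice per dose (3 or 1 at some top doses); recorded as number dead/number tested alongside protection and rotarod motor impairment (10 rpm); untreated control group included.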

[11] = test system: Mus musculus; experiment: Anticonvulsant activity in ip dosed Albino Swiss CD-1 mouse assessed as dose required to protect against 50 Hz current-induced seizure; type: functional; settings: Swiss CD-1, ip
[12] = Neurotoxicity in ip dosed Albino Swiss CD-1 mouse assessed as minimum dose required to induce motor impairment treated 30 mins prior to test by rotarod test; type: toxicity, organism-based; settings: in vivo
[13] = Protection index, ratio of TD50 for motor impairment in ip dosed Swiss albino CD-1 mouse to ED50 for protection against 50 Hz current-induced seizures in ip dosed Swiss albino CD-1 mouse; type: toxicity, organism-based, Swiss CD-1; settings: in vivo, read-out: Ratio TD50/ED50
[14] = test system: Mus musculus; experiment: Antiallodynic activity in STZ-induced Albino Swiss CD-1 mouse allodynia model assessed as increase in paw withdrawal latency time at 30 mg/kg, ip measured after 60 mins by Von Frey test; type: functional, organism-based
[15] = test system: Mus musculus; experiment: Antinociceptive activity in STZ-induced Albino Swiss CD-1 mouse model of thermal-induced nociception assessed as increase in latency to respond with hind paw lick or jumping at 30 mg/kg, ip measured after 60 mins by hot plate test; type: functional, organism-based
[16] = test system: Mus musculus; experiment: Antiallodynic activity in oxaliplatin-induced Albino Swiss CD-1 mouse allodynia model assessed as effect on hind paw licking at 30 mg/kg, ip measured after 60 mins by cold plate test; type: functional, organism-based
[17] = test system: Mus musculus; experiment: Antiallodynic activity in oxaliplatin-induced Albino Swiss CD-1 mouse allodynia model assessed as effect on shaking at 30 mg/kg, ip measured after 60 mins by cold plate test; type: functional, organism-based
[18] = test system: Mus musculus; experiment: Antiallodynic activity in oxaliplatin-induced Albino Swiss CD-1 mouse allodynia model assessed as effect on jumping at 30 mg/kg, ip measured after 60 mins by cold plate test; type: functional, organism-based
[19] = test system: Mus musculus; experiment: Antiallodynic activity in oxaliplatin-induced Albino Swiss CD-1 mouse allodynia model assessed as effect on decrease in abnormal movement at 30 mg/kg, ip measured after 60 mins by cold plate test; type: functional, organism-based
[20] = biological target: T3, 5-hydroxytryptamine receptor 1A (Homo sapiens) (UniProt P08908); experiment: Displacement of [3H]8-OH-DPAT from recombinant human 5-HT1A receptor expressed in HEK293 cell membranes at 10^-5 M after 60 mins by liquid scintillation counting method
T3 sequence (whole entry): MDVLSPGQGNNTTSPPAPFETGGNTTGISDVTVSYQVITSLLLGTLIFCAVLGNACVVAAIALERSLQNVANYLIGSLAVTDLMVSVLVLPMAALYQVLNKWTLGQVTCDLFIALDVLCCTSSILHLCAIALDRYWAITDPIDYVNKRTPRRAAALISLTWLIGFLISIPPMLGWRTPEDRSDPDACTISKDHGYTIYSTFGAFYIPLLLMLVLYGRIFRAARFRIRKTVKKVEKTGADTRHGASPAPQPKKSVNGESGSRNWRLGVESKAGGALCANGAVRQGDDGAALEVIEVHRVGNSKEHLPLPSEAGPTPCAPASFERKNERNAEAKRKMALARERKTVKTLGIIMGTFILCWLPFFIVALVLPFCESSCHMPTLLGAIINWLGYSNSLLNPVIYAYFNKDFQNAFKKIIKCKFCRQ

[21] = biological target: T4, D(2) dopamine receptor (Homo sapiens, UniProt P14416); experiment: Displacement of [3H]methylspiperonee from recombinant human D2 receptor expressed in HEK293 cell membranes at 10^-5 M after 60 mins by liquid scintillation counting method
[22] = biological target: T5, Alpha-1A adrenergic receptor (Homo sapiens) (UniProt P35348); experiment: Displacement of [3H]prazosin from recombinant human alpha1 adrenoceptor expressed in CHO cell membranes at 10^-5 M after 30 mins by liquid scintillation counting method
T5 sequence (whole entry): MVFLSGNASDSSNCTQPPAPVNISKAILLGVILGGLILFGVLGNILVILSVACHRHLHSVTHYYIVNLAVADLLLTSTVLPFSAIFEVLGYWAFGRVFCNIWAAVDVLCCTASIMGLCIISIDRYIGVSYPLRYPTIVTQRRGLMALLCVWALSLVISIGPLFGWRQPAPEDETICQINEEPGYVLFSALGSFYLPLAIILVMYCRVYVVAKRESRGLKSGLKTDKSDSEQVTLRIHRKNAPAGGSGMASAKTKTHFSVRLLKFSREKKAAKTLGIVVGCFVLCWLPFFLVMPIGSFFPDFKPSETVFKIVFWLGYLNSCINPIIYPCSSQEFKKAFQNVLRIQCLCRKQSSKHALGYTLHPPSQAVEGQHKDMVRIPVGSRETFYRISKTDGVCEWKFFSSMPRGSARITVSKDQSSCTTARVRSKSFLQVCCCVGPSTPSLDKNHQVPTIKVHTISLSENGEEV

[23] = biological target: T6, 5-hydroxytryptamine receptor 1A (Homo sapiens, UniProt P08908); experiment: Displacement of [3H]8-OH-DPAT from recombinant human 5-HT1A receptor expressed in HEK293 cell membranes after 60 mins by liquid scintillation counting method
T6 sequence (P08908 whole entry): T3 sequence (whole entry)

[24] = biological target: T4, D(2) dopamine receptor; experiment: Displacement of [3H]methylspiperonee from recombinant human D2 receptor expressed in HEK293 cells cell membranes after 60 mins by liquid scintillation counting method
[25] = biological target: T7, Alpha-1A adrenergic receptor (Homo sapiens, UniProt P35348); experiment: Displacement of [3H]prazosin from recombinant human alpha1 adrenoceptor expressed in CHO cell membranes after 30 mins by liquid scintillation counting method
T7 sequence (P35348 whole entry): T5 sequence (whole entry)

[26] = biological target: T3, 5-hydroxytryptamine receptor 1A (Homo sapiens); experiment: Agonist activity at human 5-HT1A receptor expressed in CHO-K1 cells co-expressing Galpha16 assessed as increase in calcium mobilization measured for 30 secs by aequorin-derived luminescence assay relative to serotonin; type: functional, cell-based
[27] = biological target: T3, 5-hydroxytryptamine receptor 1A (Homo sapiens); experiment: Antagonist activity at human 5-HT1A receptor expressed in CHO-K1 cells co-expressing Galpha16 assessed as decrease in serotonin-induced calcium mobilization preincubated for 25 mins followed by serotonin challenge measured for 30 secs by aequorin-derived luminescence assay relative to control; type: functional, cell-based
[28] = biological target: T3, 5-hydroxytryptamine receptor 1A (Homo sapiens); experiment: (§3) Antagonist activity at human 5-HT1A receptor expressed in CHO-K1 cells co-expressing Galpha16 assessed as decrease in serotonin calcium mobilization preincubated for 25 mins followed by serotonin challenge measured for 30 secs by aequorin-derived luminescence assay; type: functional, cell-based
[29] = biological target: T6, 5-hydroxytryptamine receptor 1A; experiment: as §3; type: functional, cell-based
[30] = biological target: T1, 5-hydroxytryptamine receptor 2A; experiment: Antagonist activity at human 5-HT2A receptor expressed in CHO-K1 cells co-expressing Galpha16 assessed as decrease in serotonin calcium mobilization preincubated for 30 mins followed by serotonin challenge measured for 30 secs by aequorin-derived luminescence assay; type: functional, cell-based
[31] = biological target: T2, 5-hydroxytryptamine receptor 7; experiment: Agonist activity at human 5-HT7 receptor expressed in CHO-K1 cells assessed as increase in serotonin-induced cAMP level after 1 hr by TR-FRET assay relative to serotonin; type: functional, cell-based
[32] = biological target: T2, 5-hydroxytryptamine receptor 7; experiment: Antagonist activity at human 5-HT7 receptor expressed in CHO-K1 cells assessed as decrease in serotonin-induced cAMP level after 1 hr by TR-FRET assay relative to control; type: functional, cell-based
[33] = biological target: T2, 5-hydroxytryptamine receptor 7; experiment: Antagonist activity at human 5-HT7 receptor expressed in CHO-K1 cells assessed as decrease in serotonin-induced cAMP level after 1 hr by TR-FRET assay; type: functional, cell-based
[34] = biological target: T4, D(2) dopamine receptor; experiment: Agonist activity at human D2 receptor expressed in CHO-K1 cells co-expressing Galphaqi5 assessed as increase apomorphine-induced calcium mobilization measured for 30 secs by aequorin-derived luminescence assay relative to apomorphine; type: functional, cell-based
[35] = biological target: T4, D(2) dopamine receptor; experiment: Antagonist activity at human D2 receptor expressed in CHO-K1 cells co-expressing Galphaqi5 assessed as decrease in apomorphine-induced calcium mobilization preincubated for 30 mins followed by apomorphine challenge measured for 30 secs by aequorin-derived luminescence assay; type: functional, cell-based
[36] = test system: Mus musculus; experiment: Anxiolytic-like activity in Albino Swiss CD-1 mouse assessed as increase in number of punished crossings at 2.5 to 5 mg/kg, ip administered for 30 mins prior to test measured for 1 min by four-plate test; type: functional, organism-based
Procedure, shortened: as §1

[37] = test system: Mus musculus; experiment: Toxicity in Albino Swiss CD-1 mouse assessed as death at 30 mg/kg, ip; type: organism-based; settings: in vivo
Procedure, shortened: as §2

[38] = test system: Mus musculus; experiment: Toxicity in Albino Swiss CD-1 mouse assessed as effect on locomotory activity at 1.25 to 5 mg/kg, ip administered for 30 mins prior to test measured for 1 min; type: organism-based; settings: in vivo

T2 sequence (P34969 whole entry): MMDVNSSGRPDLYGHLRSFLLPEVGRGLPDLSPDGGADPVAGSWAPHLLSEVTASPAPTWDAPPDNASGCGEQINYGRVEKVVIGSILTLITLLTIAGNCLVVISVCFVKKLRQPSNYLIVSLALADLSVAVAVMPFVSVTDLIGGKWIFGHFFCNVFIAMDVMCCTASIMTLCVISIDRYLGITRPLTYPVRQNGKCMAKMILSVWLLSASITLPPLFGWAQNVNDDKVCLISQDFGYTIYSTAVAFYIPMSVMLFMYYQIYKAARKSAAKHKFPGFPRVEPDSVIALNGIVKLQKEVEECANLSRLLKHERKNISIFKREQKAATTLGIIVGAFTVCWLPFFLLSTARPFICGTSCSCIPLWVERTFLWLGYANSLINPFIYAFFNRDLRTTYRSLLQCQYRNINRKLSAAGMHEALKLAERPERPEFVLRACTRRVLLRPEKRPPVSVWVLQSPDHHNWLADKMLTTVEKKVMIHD
T4 sequence (P14416 whole entry): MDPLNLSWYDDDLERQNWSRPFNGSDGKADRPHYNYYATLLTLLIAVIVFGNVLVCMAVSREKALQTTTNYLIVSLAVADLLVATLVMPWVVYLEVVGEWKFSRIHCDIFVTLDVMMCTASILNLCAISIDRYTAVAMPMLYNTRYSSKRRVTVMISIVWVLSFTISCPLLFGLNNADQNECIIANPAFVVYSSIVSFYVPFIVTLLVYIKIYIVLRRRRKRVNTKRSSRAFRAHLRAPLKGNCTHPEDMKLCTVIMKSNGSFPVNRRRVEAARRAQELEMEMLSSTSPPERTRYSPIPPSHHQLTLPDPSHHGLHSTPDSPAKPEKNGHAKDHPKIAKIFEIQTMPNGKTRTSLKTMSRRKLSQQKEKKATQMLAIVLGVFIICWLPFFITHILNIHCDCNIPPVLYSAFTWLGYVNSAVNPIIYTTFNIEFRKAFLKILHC
T1 sequence (P28223 whole entry): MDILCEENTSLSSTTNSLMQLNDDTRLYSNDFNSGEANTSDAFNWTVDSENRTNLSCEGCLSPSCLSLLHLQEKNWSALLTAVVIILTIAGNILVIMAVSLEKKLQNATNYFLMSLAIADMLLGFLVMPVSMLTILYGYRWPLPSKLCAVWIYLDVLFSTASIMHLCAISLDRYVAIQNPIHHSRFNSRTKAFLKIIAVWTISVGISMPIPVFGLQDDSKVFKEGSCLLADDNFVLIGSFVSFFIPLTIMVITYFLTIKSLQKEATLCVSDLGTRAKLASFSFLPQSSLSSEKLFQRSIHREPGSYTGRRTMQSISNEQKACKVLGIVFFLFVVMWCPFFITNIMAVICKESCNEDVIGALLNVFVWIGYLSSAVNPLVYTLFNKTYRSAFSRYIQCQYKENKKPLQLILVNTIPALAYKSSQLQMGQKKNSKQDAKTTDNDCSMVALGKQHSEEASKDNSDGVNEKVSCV
Sequence of 5-hydroxytryptamine receptor 6 (P50406 whole entry): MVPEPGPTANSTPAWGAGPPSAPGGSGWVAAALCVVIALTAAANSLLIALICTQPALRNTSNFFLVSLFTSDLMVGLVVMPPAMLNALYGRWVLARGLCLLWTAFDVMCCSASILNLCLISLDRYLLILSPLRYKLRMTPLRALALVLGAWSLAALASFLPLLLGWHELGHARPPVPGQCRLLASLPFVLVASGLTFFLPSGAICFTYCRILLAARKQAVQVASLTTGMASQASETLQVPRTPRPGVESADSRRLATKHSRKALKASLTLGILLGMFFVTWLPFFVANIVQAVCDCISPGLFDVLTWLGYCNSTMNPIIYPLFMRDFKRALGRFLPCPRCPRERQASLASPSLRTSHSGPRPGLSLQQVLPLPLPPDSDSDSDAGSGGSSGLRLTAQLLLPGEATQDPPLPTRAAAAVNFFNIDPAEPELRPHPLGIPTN

SMILES: Cc1cc(C)c(C)c(OCCOCCN2CCN(CCO)CC2)c1.Cl.Cl
- Ki [1]: > 5000 nM
- Ki [2]: > 5000 nM
- Ki [3]: 3140 nM
- Time [4]: 171.8 s
- Time [5]: 184.9 s
- Time [6]: 176.4 s
- Activity [7]: inactive
- Activity [8]: Non-Toxic
- Activity [9]: Active
- Activity [10]: Non-Toxic
- ED50 [11]: 24.4 mg/kg
- TD50 at 0.5 h [12]: 74.9 mg/kg
- selectivity ratio [13]: 3.07
- Activity [14]: Active
- Activity [15]: inactive
- Activity [16]: inactive
- Activity [17]: inactive
- Activity [18]: inactive
- Activity [19]: inactive
- inhibition [20]: inactive
- inhibition [21]: inactive
- inhibition [22]: inactive

SMILES: COc1ccccc1N1CCN(CCOCCOc2cc(C)cc(C)c2C)CC1.Cl.Cl
- Ki [23]: 32 nM
- Ki [1]: 159 nM
- Ki [2]: 1540 nM
- Ki [3]: 89 nM
- Ki [24]: 162 nM
- Ki [25]: 14 nM
- Emax [26]: 5%
- Emax [27]: 4%
- Kb [28]: 92.3 nM
- IC50 [29]: 376 nM
- IC50 [30]: 4010 nM
- Emax [31]: 9%
- Emax [32]: 11%
- IC50 [33]: 2340 nM
- Kb [33]: 995 nM
- Emax [34]: 1%
- IC50 [35]: 78.5 nM
- Kb [35]: 23.4 nM
- Time [4]: 165.6 s
- Time [5]: 141.9 s
- Time [6]: 156.1 s
- Activity [36]: Active
- Activity [37]: Non-Toxic
- Activity [38]: Non-Toxic
